Laboratory results: ChEMBL document CHEMBL4130408, “Photoactivation provides a mechanistic explanation for pan-assay interference behaviour of 2-aminopyrroles in lipoxygenase inhibition” (Eur J Med Chem, 2017)

Target: T1, Polyunsaturated fatty acid lipoxygenase ALOX15 (Homo sapiens) (UniProt P16050)
T1 sequence (whole entry): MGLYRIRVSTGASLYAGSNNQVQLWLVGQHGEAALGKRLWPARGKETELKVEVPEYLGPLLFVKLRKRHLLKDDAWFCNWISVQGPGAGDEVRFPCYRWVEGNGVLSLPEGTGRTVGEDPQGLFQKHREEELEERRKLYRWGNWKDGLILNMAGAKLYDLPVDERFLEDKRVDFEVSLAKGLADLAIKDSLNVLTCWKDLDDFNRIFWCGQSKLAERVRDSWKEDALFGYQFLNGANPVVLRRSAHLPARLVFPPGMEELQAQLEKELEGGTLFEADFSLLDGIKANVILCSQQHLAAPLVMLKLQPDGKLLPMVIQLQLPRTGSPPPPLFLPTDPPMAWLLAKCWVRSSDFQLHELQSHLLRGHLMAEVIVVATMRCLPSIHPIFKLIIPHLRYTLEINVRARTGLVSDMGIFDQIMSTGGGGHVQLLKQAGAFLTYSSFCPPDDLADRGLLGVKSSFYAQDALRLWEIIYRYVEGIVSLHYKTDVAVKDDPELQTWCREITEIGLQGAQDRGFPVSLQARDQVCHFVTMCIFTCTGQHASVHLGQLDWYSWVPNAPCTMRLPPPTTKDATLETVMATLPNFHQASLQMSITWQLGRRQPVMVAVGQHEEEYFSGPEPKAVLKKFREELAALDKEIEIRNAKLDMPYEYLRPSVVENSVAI
Experiment: Inhibition of recombinant human 15-LOX-1 expressed in Escherichia coli BL21(DE3) assessed as residual activity at 50 uM using linoleic acid as substrate preincubated for 10 mins followed by substrate addition
In short: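 h-15-LOX-1 (1:100 enzyme stock, 1:400 final) preincubated 10 min at room temperature with inhibitor in 25 mM HEPES pH 7.4, then linoleic acid added to 25 µM final (inhibitor 50 µM final). 13(S)-HpODE formation read as A234 over time, rate taken from linear part within first 16 min; no-inhibitor = 100%, no-enzyme = 0%. Triplicate.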

| SMILES | Activity [%] |
| --- | --- |
| Nc1[nH]c(C(=O)c2ccccc2)c(-c2cccc(Br)c2)c1C(=O)c1ccccc1 | 61.2 |
| COc1ccc2cccc(-c3c(C(=O)c4ccc(Br)cc4)[nH]c(N)c3C(=O)NCc3ccc(-c4ccccc4)cc3)c2c1 | 115 |
| CN(C)CCCNC(=O)c1c(N)[nH]c(C(=O)c2ccc(Br)cc2)c1-c1ccc(Br)cc1 | 114 |
| Nc1[nH]c2cc(Cl)ccc2c1C(=O)N1CCOCC1 | 107 |
| CC(C)(C)C(=O)c1c(N)[nH]c(C(=O)c2ccccc2)c1-c1ccc(C(F)(F)F)cc1 | 86.9 |
| Cc1ccccc1-c1c(C(=O)c2ccccc2)[nH]c(N)c1C(=O)c1ccc(Cl)cc1 | 94.9 |
| Nc1[nH]c(C(=O)c2ccccc2)c(-c2ccncc2)c1C(=O)NC1CC1 | 91 |
| Nc1[nH]c(C(=O)c2ccccc2)c(-c2ccccc2Cl)c1C(=O)c1ccccc1 | 70.9 |
| Nc1[nH]c(C(=O)c2ccccc2)c(-c2ccccn2)c1C(=O)NCCCCl | 92.1 |
| CC(C)(C)C(=O)c1c(N)[nH]c(C(=O)c2ccccc2)c1-c1c(F)cccc1F | 91.9 |
| CN(C)c1ccc(-c2c(C(=O)c3ccccc3)[nH]c(N)c2C(N)=O)cc1 | 103 |
| NC(=O)c1c(N)[nH]c(C(=O)c2ccccc2)c1-c1cccnc1 | 99.1 |
| Cc1[nH]c2ccccc2c1C(=O)c1c(N)[nH]c(C(=O)c2ccc(Br)cc2)c1-c1ccc(Br)cc1 | 29.7 |
| Nc1[nH]c(C(=O)c2ccccc2)c(-c2ccc(Br)cc2)c1C(=O)c1cccs1 | 81.3 |
| Nc1[nH]c2ccccc2c1C(=O)NC1CC1 | 126 |
| CC(C)(C)C(=O)c1c(N)[nH]c(C(=O)c2ccccc2)c1-c1ccc(Cl)cc1 | 94.5 |
| Nc1[nH]c(C(=O)c2ccccc2)c(-c2cccc3ccccc23)c1C(=O)c1ccccc1 | 108 |
| N#Cc1c(N)[nH]c(C(=O)c2ccccc2)c1-c1ccc(Cl)cc1 | 92.2 |
| Nc1[nH]c2cc(C(F)(F)F)ccc2c1C(=O)NC1CCCCC1 | 125 |

| SMILES | Activity [%] |
| --- | --- |
| CC(C)(C)C(=O)c1c(N)[nH]c(C(=O)c2ccccc2)c1-c1ccccc1 | 112 |
| Nc1[nH]c(C(=O)c2ccc(Cl)cc2)c(-c2ccc(Br)cc2)c1C(=O)c1c[nH]c2ccc(F)cc12 | 96.2 |
| Nc1[nH]c(C(=O)c2ccccc2)c(-c2ccc([N+](=O)[O-])cc2)c1C(=O)N1CCC(CO)CC1 | 85 |
| COC(=O)c1c(N)[nH]c(C(=O)c2ccccc2)c1-c1ccccc1Br | 74.8 |
| CC(NC(=O)c1c(N)[nH]c(C(=O)c2ccccc2)c1-c1ccccc1Br)c1cccc2ccccc12 (configuration not stated) | 71.3 |
| Nc1[nH]c(C(=O)c2ccccc2)c(-c2ccc(Br)cc2)c1C(=O)NC1CCCCC1 | 87.5 |
| Nc1[nH]c(C(=O)c2ccccc2)c(-c2ccc(Br)cc2)c1C(=O)c1ccccc1 | 63.2 |
| Nc1[nH]c(C(=O)c2ccccc2)c(-c2cccc3ccccc23)c1C(=O)c1ccc(Br)cc1 | 107 |
| Nc1[nH]c(C(=O)c2ccccc2)c(-c2ccc(Cl)cc2)c1C(=O)c1ccc(Cl)cc1 | 100 |
| CC(C)(C)C(=O)c1c(N)[nH]c(C(=O)c2ccccc2)c1-c1ccc([N+](=O)[O-])cc1 | 110 |
| NC(=O)c1c(N)[nH]c(C(=O)c2ccccc2)c1-c1ccc2c(c1)OCO2 | 92.3 |
| CC(NC(=O)c1c(N)[nH]c(C(=O)c2ccc(Cl)cc2)c1-c1ccc(Br)cc1)c1cccc2ccccc12 (configuration not stated) | 122 |
| Nc1[nH]c(C(=O)c2ccccc2)c(-c2ccc(Br)cc2)c1C(=O)c1ccc(Br)cc1 | 62.2 |
| Nc1[nH]c(C(=O)c2ccc(Br)cc2)c(-c2ccc(Br)cc2)c1C(=O)NCc1ccc(F)cc1 | 102 |
| Cc1cc(C)cc(-c2c(C(=O)c3ccc(Br)cc3)[nH]c(N)c2C(=O)NCc2ccc(Cl)cc2)c1 | 98.5 |
| Nc1[nH]c(C(=O)c2ccc(Br)cc2)c(-c2ccc(Br)cc2)c1C(=O)NCc1ccc(-c2ccccc2)cc1 | 91.2 |
| NC(=O)c1c(N)[nH]c(C(=O)c2ccccc2)c1-c1ccccn1 | 82.1 |
| Nc1[nH]c(C(=O)c2ccc(Br)cc2)c(-c2ccc(Br)cc2)c1C(=O)NC1CCCCC1 | 83.4 |
| Nc1[nH]c(C(=O)c2ccccc2)c(-c2ccc(Cl)cc2)c1C(=O)O | 87.9 |

Further lines, results first:

| Activity [%] | SMILES |
| --- | --- |
| 64.5 | COc1ccc(C(=O)c2[nH]c(N)c(C(=O)NCCc3c[nH]c4ccccc34)c2-c2ccc(Cl)cc2Cl)cc1 |
| -29.7 | Nc1[nH]c(C(=O)c2ccccc2)c(-c2cc(F)ccc2Br)c1C(=O)NCCc1c[nH]c2ccccc12 |
| 86.1 | Nc1[nH]c(C(=O)c2ccc(Br)cc2)c(-c2ccncc2)c1C(=O)NCCc1c[nH]c2ccccc12 |
| 37.1 | COc1cc(-c2c(C(=O)c3ccccc3)[nH]c(N)c2C(=O)NCCc2c[nH]c3ccccc23)ccc1F |
| 2.31 | Nc1[nH]c(C(=O)c2ccccc2)c(-c2cccc(C(F)(F)F)c2)c1C(=O)NCc1cccc2ccccc12 |
| 72.5 | Nc1[nH]c(C(=O)c2ccccc2)c(-c2ccc(Cl)cc2[N+](=O)[O-])c1C(=O)NCCc1c[nH]c2ccccc12 |
| 74.7 | Nc1[nH]c(C(=O)c2ccccc2)c(-c2ccc(C(F)(F)F)cc2)c1C(=O)NCc1ccc(Cl)cc1Cl |
| 82.5 | Nc1[nH]c(C(=O)c2ccccc2)c(-c2cccnc2)c1C(=O)NCCc1c[nH]c2ccccc12 |
| 36.8 | Nc1[nH]c(C(=O)c2ccccc2)c(-c2ccc(Cl)c(Cl)c2)c1C(=O)NCCc1c[nH]c2ccccc12 |
| 62.5 | Cc1ccccc1-c1c(C(=O)c2ccccc2)[nH]c(N)c1C(=O)NCCc1c[nH]c2ccccc12 |
| 43.5 | Nc1[nH]c(C(=O)c2ccccc2)c(-c2ccc(C(F)(F)F)cc2)c1C(=O)NCCc1c[nH]c2ccccc12 |
| 97.9 to 105 | COc1ccc(-c2c(C(=O)c3ccccc3)[nH]c(N)c2C(=O)c2ccccc2)cc1OC |
| 62.2 | Nc1[nH]c(C(=O)c2ccccc2)c(-c2cccc3ccccc23)c1C(=O)NCc1ccc(F)c(F)c1 |
| 68.1 | COc1ccc(C(=O)c2[nH]c(N)c(C(=O)NCCc3c[nH]c4ccccc34)c2-c2ccc(Cl)cc2)cc1 |
| 94.4 | Cc1ccc(-c2c(C(=O)c3ccccc3)[nH]c(N)c2C(=O)NCc2ccc(Cl)cc2)cc1 |
| 75.1 | Nc1[nH]c(C(=O)c2ccccc2)c(-c2ccc(F)cc2)c1C(=O)Cc1ccccc1 |
| 94.9 | Nc1[nH]c(C(=O)c2ccccc2)c(-c2ccc(Cl)cc2)c1C(=O)NCCC1=CCCCC1 |
| 63.2 | Nc1[nH]c(C(=O)c2ccccc2)c(-c2ccccc2)c1C(=O)NCCc1c[nH]c2ccccc12 |
| 73.9 | Nc1[nH]c(C(=O)c2ccccc2)c(-c2ccc(Cl)cc2)c1C(=O)c1c[nH]c2ccccc12 |
| 97.3 | Nc1[nH]c(C(=O)c2ccccc2)c(-c2ccc(Cl)cc2)c1C(=O)NCc1ccccc1 |

| Activity [%] | SMILES |
| --- | --- |
| 52.6 | Nc1[nH]c(C(=O)c2ccccc2)c(-c2cccc(C(F)(F)F)c2)c1C(=O)NCCc1c[nH]c2ccccc12 |
| 98.6 | Nc1[nH]c(C(=O)c2ccccc2)c(-c2ccc3ccccc3c2)c1C(=O)NCc1cccc2ccccc12 |
| 98.5 | Nc1[nH]c(C(=O)c2ccccc2)c(-c2ccccn2)c1C(=O)c1c[nH]c2cc(F)ccc12 |
| 115 | Nc1[nH]c(C(=O)c2ccccc2)c(-c2cccc3ccccc23)c1C(=O)NCc1ccc(Cl)cc1Cl |
| 93.8 | Nc1[nH]c(C(=O)c2ccccc2)c(-c2ccccc2Br)c1C(=O)NCCc1ccc(Cl)cc1Cl |
| 50.9 | Nc1[nH]c(C(=O)c2ccccc2)c(-c2ccc(Cl)cc2)c1C(=O)c1c[nH]c2ccc(Br)cc12 |
| 70.3 | COc1ccc(C(=O)c2[nH]c(N)c(C(=O)NCCc3c[nH]c4ccccc34)c2-c2ccc(OC)c(OC)c2)cc1 |
| 79.7 | Cc1[nH]c2ccccc2c1C(=O)c1c(N)[nH]c(C(=O)c2ccccc2)c1-c1ccc(Cl)cc1 |
| 75.9 | Nc1[nH]c(C(=O)c2ccc(Br)cc2)c(-c2ccc3c(c2)OCO3)c1C(=O)NCCc1c[nH]c2ccccc12 |
| 35.3 | COc1ccc(-c2c(C(=O)c3ccccc3)[nH]c(N)c2C(=O)NCCc2c[nH]c3ccccc23)cc1 |
| 40.1 | COc1ccc(C(=O)c2[nH]c(N)c(C(=O)NCCc3c[nH]c4ccccc34)c2-c2ccc(Br)cc2)cc1 |
| 92.5 | Nc1[nH]c(C(=O)c2ccccc2)c(-c2cccc3ccccc23)c1C(=O)NCc1ccccc1 |
| 30.6 | Nc1[nH]c(C(=O)c2ccc(Br)cc2)c(-c2ccc(Br)cc2)c1C(=O)NCCc1c[nH]c2ccccc12 |
| 90.8 | CCCCCCNC(=O)c1c(N)[nH]c(C(=O)c2ccccc2)c1-c1ccc(O)cc1 |
| 66.4 | COc1ccc(CCNC(=O)c2c(N)[nH]c(C(=O)c3ccccc3)c2-c2ccc(N(C)C)cc2)cc1 |
| 95.7 | COc1ccc(C(=O)c2[nH]c(N)c(C(=O)c3ccccc3)c2-c2ccc(OC)c(OC)c2)cc1 |
| 98.1 | Nc1[nH]c(C(=O)c2ccccc2)c(-c2ccccc2[N+](=O)[O-])c1C(=O)NCCc1c[nH]c2ccccc12 |
| 45.5 | Nc1[nH]c(C(=O)c2ccccc2)c(-c2ccccc2C(F)(F)F)c1C(=O)NCCc1c[nH]c2ccccc12 |
| 99.9 | Nc1[nH]c(C(=O)c2ccccc2)c(-c2cccnc2)c1C(=O)NCCc1ccc(Cl)cc1Cl |
